ChEMBL document CHEMBL4229335 (Eur J Med Chem, 2018)
Calls of active or inactive are those of the source. The calls are words filed in the database; no cut-off is given here.

Assays:
HL-60 = assay: Antiproliferative activity against human HL60 cells after 72 hrs by MTT assay; assay type: functional, cell-based; details: HL-60, 72 h
Procedure, shortened: (§1)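 MTT assay with 72 h exposure to graded concentrations in triplicate. MTT solution then DMSO were added, followed by 10 min at room temperature, with absorbance read at 490 nm. IC50 is reported as the mean of three independent experiments. 5-FU served as positive control.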

PC-3 = assay: Antiproliferative activity against human PC3 cells after 72 hrs by MTT assay; assay type: functional, cell-based; details: PC-3, 72 h; procedure, shortened: as §1
Bel7402/5-FU = assay: Antiproliferative activity against human Bel7402/5-FU cells after 72 hrs by MTT assay; assay type: functional, cell-based; procedure, shortened: as §1
L02 = assay: Antiproliferative activity against human LO2 cells after 72 hrs by MTT assay; assay type: cell-based; details: L02, 72 h; procedure, shortened: as §1
[1] = Selectivity index, ratio of IC50 for human LO2 cells to IC50 for human Bel7402 cells; assay type: toxicity; details: LO2 cells versus Bel7402 cells, read-out: Ratio IC50
Procedure, shortened: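 SI was calculated as IC50 in L-02 normal liver cells divided by IC50 in Bel-7402 cells, both from the 72 h MTT assay.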

Bel-7402 [2] = assay: Antiproliferative activity against human Bel7402 cells after 72 hrs by MTT assay; assay type: functional, cell-based; details: Bel-7402, 72 h; procedure, shortened: as §1
Bel-7402 [3] = assay: Cell cycle arrest in human Bel7402 cells assessed as accumulation of cells at G1 phase at 0.4 uM after 48 hrs by propidium iodide staining-based flow cytometric analysis (reference value: 63.55%); assay type: functional
Procedure, shortened: (§2)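 Bel-7402 cells were seeded in 6-well plates and grown 24 h at 37 °C. Compound in DMSO was added in triplicate, with DMSO-only controls, for 48 h. Cells were then centrifuged, fixed in 70% ethanol at 4 °C and stained with propidium iodide. DNA content was measured by flow cytometry to give cell-cycle phase distribution.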

Bel-7402 [4] = assay: Cell cycle arrest in human Bel7402 cells assessed as accumulation of cells at G2 phase at 0.4 uM after 48 hrs by propidium iodide staining-based flow cytometric analysis (reference value: 23.53%); assay type: functional; procedure, shortened: as §2
Bel-7402 [5] = assay: Cell cycle arrest in human Bel7402 cells assessed as accumulation of cells at S phase at 0.4 uM after 48 hrs by propidium iodide staining-based flow cytometric analysis (reference value: 12.92%); assay type: functional; procedure, shortened: as §2
Bel-7402 [6] = assay: Cell cycle arrest in human Bel7402 cells assessed as G2/G1 phase ratio level at 0.4 uM after 48 hrs by propidium iodide staining-based flow cytometric analysis (reference value: 1.82%); assay type: functional; procedure, shortened: as §2
Bel-7402 [7] = assay: Cell cycle arrest in human Bel7402 cells assessed as accumulation of cells at G1 phase at 0.8 uM after 48 hrs by propidium iodide staining-based flow cytometric analysis (reference value: 63.55%); assay type: functional; procedure, shortened: as §2
Bel-7402 [8] = assay: Cell cycle arrest in human Bel7402 cells assessed as accumulation of cells at G2 phase at 0.8 uM after 48 hrs by propidium iodide staining-based flow cytometric analysis (reference value: 23.53%); assay type: functional; procedure, shortened: as §2
Bel-7402 [9] = assay: Cell cycle arrest in human Bel7402 cells assessed as accumulation of cells at S phase at 0.8 uM after 48 hrs by propidium iodide staining-based flow cytometric analysis (reference value: 12.92%); assay type: functional; procedure, shortened: as §2
Bel-7402 [10] = assay: Cell cycle arrest in human Bel7402 cells assessed as G2/G1 phase ratio level at 0.8 uM after 48 hrs by propidium iodide staining-based flow cytometric analysis (reference value: 1.82%); assay type: functional; procedure, shortened: as §2
Bel-7402 [11] = assay: Cell cycle arrest in human Bel7402 cells assessed as accumulation of cells at G1 phase at 1.2 uM after 48 hrs by propidium iodide staining-based flow cytometric analysis (reference value: 63.55%); assay type: functional; procedure, shortened: as §2
Bel-7402 [12] = assay: Cell cycle arrest in human Bel7402 cells assessed as accumulation of cells at G2 phase at 1.2 uM after 48 hrs by propidium iodide staining-based flow cytometric analysis (reference value: 23.53%); assay type: functional; procedure, shortened: as §2
Bel-7402 [13] = assay: Cell cycle arrest in human Bel7402 cells assessed as accumulation of cells at S phase at 1.2 uM after 48 hrs by propidium iodide staining-based flow cytometric analysis (reference value: 12.92%); assay type: functional; procedure, shortened: as §2
Bel-7402 [14] = assay: Cell cycle arrest in human Bel7402 cells assessed as G2/G1 phase ratio level at 1.2 uM after 48 hrs by propidium iodide staining-based flow cytometric analysis (reference value: 1.82%); assay type: functional; procedure, shortened: as §2
Bel-7402 [15] = assay: Induction of apoptosis in human Bel7402 cells assessed as chromatin condensation at 0.4 to 1.2 uM after 48 hrs by Hoechst […] staining-based fluorescent microscopic analysis; assay type: functional, cell-based
Procedure, shortened: (§3)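 Bel-7402 cells were seeded in 6-well plates in 2 mL medium and grown 24 h. Compound was then added for 48 h, with a vehicle control. Nuclei were stained with Hoechst 33258 and examined by fluorescence microscopy for chromatin condensation and nuclear disintegration.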

Bel-7402 [16] = assay: Induction of apoptosis in human Bel7402 cells assessed as nuclear disintegration at 0.4 to 1.2 uM after 48 hrs by Hoechst […] staining-based fluorescent microscopic analysis; assay type: functional, cell-based; procedure, shortened: as §3
Bel-7402 [17] = assay: Induction of apoptosis in human Bel7402 cells assessed as early apoptotic cells at 0.4 uM after 24 hrs by Annexin V-FITC/propidium iodide staining-based flow cytometric analysis (reference value: 1.07%); assay type: functional
Bel-7402 [18] = assay: Induction of apoptosis in human Bel7402 cells assessed as late apoptotic cells at 0.4 uM after 24 hrs by Annexin V-FITC/propidium iodide staining-based flow cytometric analysis (reference value: 0.96%); assay type: functional
Bel-7402 [19] = assay: Induction of apoptosis in human Bel7402 cells assessed as necrotic cells at 0.4 uM after 24 hrs by Annexin V-FITC/propidium iodide staining-based flow cytometric analysis (reference value: 11.96%); assay type: functional
Bel-7402 [20] = assay: Induction of apoptosis in human Bel7402 cells assessed as early apoptotic cells at 0.8 uM after 24 hrs by Annexin V-FITC/propidium iodide staining-based flow cytometric analysis (reference value: 1.07%); assay type: functional
Bel-7402 [21] = assay: Induction of apoptosis in human Bel7402 cells assessed as late apoptotic cells at 0.8 uM after 24 hrs by Annexin V-FITC/propidium iodide staining-based flow cytometric analysis (reference value: 0.96%); assay type: functional
Bel-7402 [22] = assay: Induction of apoptosis in human Bel7402 cells assessed as necrotic cells at 0.8 uM after 24 hrs by Annexin V-FITC/propidium iodide staining-based flow cytometric analysis (reference value: 11.96%); assay type: functional
Bel-7402 [23] = assay: Induction of apoptosis in human Bel7402 cells assessed as early apoptotic cells at 1.2 uM after 24 hrs by Annexin V-FITC/propidium iodide staining-based flow cytometric analysis (reference value: 1.07%); assay type: functional
Bel-7402 [24] = assay: Induction of apoptosis in human Bel7402 cells assessed as late apoptotic cells at 1.2 uM after 24 hrs by Annexin V-FITC/propidium iodide staining-based flow cytometric analysis (reference value: 0.96%); assay type: functional
Bel-7402 [25] = assay: Induction of apoptosis in human Bel7402 cells assessed as necrotic cells at 1.2 uM after 24 hrs by Annexin V-FITC/propidium iodide staining-based flow cytometric analysis (reference value: 11.96%); assay type: functional
Bel-7402 [26] = assay: Induction of apoptosis in human Bel7402 cells after 24 hrs by Annexin V-FITC/propidium iodide staining-based flow cytometric analysis; assay type: functional, cell-based
Bel-7402 [27] = assay: Induction of mitochondrial membrane potential loss in human Bel7402 cells at 0.4 uM after 48 hrs by JC-1 dye-based flow cytometric analysis (reference value: 7.20%); assay type: functional
Procedure, shortened: (§4)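 Bel-7402 cells were exposed in triplicate for 48 h to compound or vehicle. Cells were washed with PBS and stained with JC-1 in the dark. The fraction of cells with collapsed versus intact mitochondrial membrane potential was counted by flow cytometry.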

Bel-7402 [28] = assay: Induction of mitochondrial membrane potential loss in human Bel7402 cells at 0.8 uM after 48 hrs by JC-1 dye-based flow cytometric analysis (reference value: 7.20%); assay type: functional; procedure, shortened: as §4
Bel-7402 [29] = assay: Induction of mitochondrial membrane potential loss in human Bel7402 cells at 1.2 uM after 48 hrs by JC-1 dye-based flow cytometric analysis (reference value: 7.20%); assay type: functional; procedure, shortened: as §4
Bel-7402 [30] = assay: Induction of mitochondrial membrane potential in human Bel7402 cells after 48 hrs by JC-1 dye-based flow cytometric analysis; assay type: functional, cell-based; procedure, shortened: as §4
Bel-7402 [31] = assay: Induction of apoptosis in human Bel7402 cells assessed as upregulation of Bax expression after 48 hrs by Western blot analysis; assay type: functional, cell-based
Procedure, shortened: (§5)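 Bel-7402 cells were treated in triplicate for 48 h at 0, 0.4, 0.8 and 1.2 µM. Protein content of lysates was determined, then lysates were run on 10% SDS-PAGE and transferred to nitrocellulose. Membranes were blocked with 5% fat-free milk, probed with monoclonal antibodies and detected by ECL chemiluminescence.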

Bel-7402 [32] = assay: Induction of apoptosis in human Bel7402 cells assessed as upregulation of caspase3 expression after 48 hrs by Western blot analysis; assay type: functional, cell-based; procedure, shortened: as §5
Bel-7402 [33] = assay: Induction of apoptosis in human Bel7402 cells assessed as upregulation of caspase9 expression after 48 hrs by Western blot analysis; assay type: functional, cell-based; procedure, shortened: as §5
Bel-7402 [34] = assay: Induction of apoptosis in human Bel7402 cells assessed as upregulation of cytochrome C expression after 48 hrs by Western blot analysis; assay type: functional, cell-based; procedure, shortened: as §5
Bel-7402 [35] = assay: Induction of apoptosis in human Bel7402 cells assessed as upregulation of p53 expression after 48 hrs by Western blot analysis; assay type: functional, cell-based; procedure, shortened: as §5
Bel-7402 [36] = assay: Induction of apoptosis in human Bel7402 cells assessed as downregulation of Bcl2 expression after 48 hrs by Western blot analysis; assay type: functional, cell-based; procedure, shortened: as §5

Molecule `C=C1C(=O)[C@@]23C(=O)O[C@H]4CCC(C)(C)[C@H]5C(=O)OC[C@@]45[C@@H]2CC[C@@H]1[C@H]3O` has an IC50 (HL-60) of 20.6 µM, an IC50 (PC-3) of 22.6 µM and an IC50 (Bel7402/5-FU) of 19.6 µM. It also gave an IC50 (L02) of 25.5 µM and a selectivity ratio [1] of 1.6.
Work on `C=C1C(=O)[C@@]23C(=O)O[C@H]4CCC(C)(C)[C@H]5[C@H](O)OC[C@@]45[C@@H]2CC[C@@H]1[C@H]3OC(=O)c1ccc(N(CCCl)CCCl)cc1` yielded an IC50 (HL-60) of 7.83 µM, an IC50 (PC-3) of 3.97 µM and an IC50 (Bel-7402 [2]) of 0.77 µM. For the same molecule, the IC50 (Bel7402/5-FU) was 2.07 µM, the IC50 (L02) was > 100 µM and the selectivity ratio [1] was > 130. For the same molecule, the Activity (Bel-7402 [3]) was 66.71%, the Activity (Bel-7402 [4]) was 18.15% and the Activity (Bel-7402 [5]) was 15.15%. The Ratio (Bel-7402 [6]) was 1.84, the Activity (Bel-7402 [7]) was 69.71% and the Activity (Bel-7402 [8]) was 15.87%. It also gave an Activity (Bel-7402 [9]) of 14.42%, a Ratio (Bel-7402 [10]) of 1.85 and an Activity (Bel-7402 [11]) of 72.09%. It also gave an Activity (Bel-7402 [12]) of 13.33%, an Activity (Bel-7402 [13]) of 14.59% and a Ratio (Bel-7402 [14]) of 1.84. For the same molecule, the Activity (Bel-7402 [15]) was “Active”, the Activity (Bel-7402 [16]) was “Active” and the Activity (Bel-7402 [17]) was 11.8%. The Activity (Bel-7402 [18]) was 7.07%, the Activity (Bel-7402 [19]) was 8.38% and the Activity (Bel-7402 [20]) was 24.22%. The Activity (Bel-7402 [21]) was 11.31%, the Activity (Bel-7402 [22]) was 4.23% and the Activity (Bel-7402 [23]) was 41.53%. The Activity (Bel-7402 [24]) was 19.39%, the Activity (Bel-7402 [25]) was 4.33% and the Activity (Bel-7402 [26]) was “Dose-dependent effect”. The Activity (Bel-7402 [27]) was 14.38%, the Activity (Bel-7402 [28]) was 20.93% and the Activity (Bel-7402 [29]) was 40%. For the same molecule, the Activity (Bel-7402 [30]) was “Dose-dependent effect”, the Activity (Bel-7402 [31]) was “Dose-dependent effect” and the Activity (Bel-7402 [32]) was “Dose-dependent effect”. For the same molecule, the Activity (Bel-7402 [33]) was “Dose-dependent effect”, the Activity (Bel-7402 [34]) was “Dose-dependent effect” and the Activity (Bel-7402 [35]) was “Dose-dependent effect”. For the same molecule, the Activity (Bel-7402 [36]) was “Dose-dependent effect”.
With `O=C(O)CCCc1ccc(N(CCCl)CCCl)cc1` [CHLORAMBUCIL] the IC50 (Bel-7402 [2]) was > 100 µM, the IC50 (Bel7402/5-FU) was > 100 µM and the IC50 (L02) was > 100 µM.
